From the RNAGym collection of RNA variant scans (doi:10.1126/science.aae0568)
This sample holds only a part of the variants without activity.

B1: tRNA (parent)
chain: GUUCCGUUGGCGUAAUGGUAACGCGUCUCCCUCCUAAGGAGAAGACUGCGGGUUCGAGUCCCGUACGGAACG

Variants of: B1
Assay: yeast fitness relative to wild type (ratio to wild type); higher = fitter; tRNA-Arg(CCU), competitive growth, 37 C, YPD
Method in brief: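 Amplicons of the tRNA-Arg(CCU) gene were sequenced, 100-nucleotide paired-end, from the start population and from each end population of a pooled yeast competition. The competition, in six parallel replicates, lasted 24 hours in YPD at 37°C. Fitness relative to wild type was calculated from changes in genotype frequencies. Genotypes had to have ≥ 100 starting reads, and estimates < 0.5 were set to 0.5.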
GGUCCGUUGGCGUAAUGGUAACGCGUGUCCCUCCUAAGGAGAAGACUGCGGGUUCGAGUCCCGUAUGGAACG gave a yeast fitness of no more than 0.5.
For GGUCCGUUGGCGUAAUGGUAACGCGUCUCACUCCUGAGCAGAAGACUGCGGGUUCGGGUCCCGUACGGAACG, the yeast fitness was 0.709.
Variant GGUCCGUUGGCGUAAUGGUAAGGCGUCUCCCUCCUAAGGACAAGACUGCGGGUUCGAGUCCCGUACGAAACG has a yeast fitness of 0.573.
In the case of GGUCCGUUGGCGUAAUGGUAACGCGUGUCCCUCCUAAGGAGAAGACUGCGGCUUCGAGUCCCGUACGGAACG, the yeast fitness is reported as no more than 0.5.
With GGUCCGUUGGCGUAAUGGUAACGCGUCUCACUCCUAAGGAGAAGAGUGCGGGUUCGAGUCCCGUACGGAACG the yeast fitness was 0.666.
For GGUCAGUUGGCGUAAUGGUAACGCGUCUCCCUCCUAAGGAGAAGACUGCGGGUUGGAGUCCCGUCCGGAACG, the yeast fitness was no more than 0.5.
Variant GGUCAGUUGGCAUAAUGGUAACGCGUCUCCCUCCUAAGGAGAAGACUGCGGGUUGGAGUCCCGUACGGAACG has a yeast fitness of no more than 0.5.
GGUCCGUUGGCGUAAUGGUAACGCGUUUCCCUCCUAAGGGGAAGACUACGGGUUCGAGUCCCGUACGGAACG showed a yeast fitness of 0.576.
In the case of GGUCAGUUGGCGUAAUGGUAACACGUCCCCCUCCUAAGGAGAAGACUGCGGGUUCGAGCGCCGUACGGAACG, the yeast fitness is reported as no more than 0.5.
For GGUCCGUUGGCGUAAUGGUAACGCGUCUGCCUCCUAAGGAGAAGACUGCCGGUUCGUGUCCCGUACGGAACG, the yeast fitness was no more than 0.5.
With GGUCCGUUGGGGUAAUGGUAACGCGUCUCCCUCCUAAGGAGAAGACUGCGGGUUCGAGUCCUGUACGGAACG the yeast fitness was 0.609.
In the case of GGUCCGUUGGCGUAAUGGUAACGGGUCUCCUUCCUAAGGAGAAGACUGCGGGUUCGAGUCCCGUACCGAACG, the yeast fitness is reported as no more than 0.5.
With GGUCUGUUGGCGUAAUGGUAACGCGUCUCCGUCCUAAGGAGAAGACUGCGGGUUCGAGUCCCGUACGGAACG the yeast fitness was 0.583.
For GGUCCGUUGGUGUAAUGGUAACGCGUGUCCCUCCUAAGGAGAAGACUGCGGCUUCGAGUCCCGUACGGAACG, the yeast fitness was no more than 0.5.
In the case of GGUCCGUUGGCGUAAUGGUAAUGGGUCUCCCUCCUAAGGAGAAGACUGCGGGUUCGAGUCCCGUACGGUACG, the yeast fitness is reported as 0.501.
GGUCCGUUGGCGUAAUGGUAACGGGUCUCCCUCCUGAGGAGCAGACUGCGGGUUCGAGUCUGGUACGGAACG showed a yeast fitness of no more than 0.5.
GGUCCGUUGGCGUAAUGGUAACGCGUGUCCCUCCUAAGGAGAAGACUGCGGGUUCGAGUCCCGUUCGGAACG showed a yeast fitness of no more than 0.5.
Variant GGUCCGUUGGCGUAAUGGUAACGCGUUUCCCUCCUACGGAGAAGACUGCGGAUUCGAGUCCCGUACAGAACG has a yeast fitness of no more than 0.5.
GGUCCGUUGGAGUAAUGGUAACGAGACUCCCUCCUAAGGAGAACACUGCGGGUUCGAGUCCCGUACGGAGCG showed a yeast fitness of no more than 0.5.
For GGUCCGUUGGCGUAAUGGUAACGCGUCUGCAUCCUAAGGAGAAGACUGCGGGUUCGAGUCCCGUACAGAACG, the yeast fitness was no more than 0.5.
In the case of GGUCAGUUGGCGUAAUGGAAACGCGUCUCCCUCCUAAGGAGAAGACUGCGGGUUCGAGUCCCGUACGGAACG, the yeast fitness is reported as 0.552.
Variant GGUCCGUUGGCGUAAUGGUAACGCGUGUCCCUCCUAAGGAGAAGACUGCGGGUUCGAGUCCCGUAUCGAGCG has a yeast fitness of no more than 0.5.
In the case of GGUCCGUUGGCGUAAUGGUAACGCGUCUCACUCCUAAGGAGAAGACUGCGGGUUCGAGUCCCGUACGGAACG, the yeast fitness is reported as 0.709.
For GGUCCGUUGGGAUAAUGGUUACGCGUCUCCGUCCUAAGGAGAAGACUGCGGGUUCGAGUCCCGUACGCAACG, the yeast fitness was no more than 0.5.
Variant GGUCCGUUGGCGUAAUGGUAACGCGUUUCCCUCCUAAGGAGAAGACUGCGGGUUCGAGUCCCGUACGUAACG has a yeast fitness of 0.589.
In the case of GGUCCGUUGGCGUAAUGGUAAUGGGUCUCCCUCCUAUGGAGAAGACUGCGGGUUCGAGUCCCGUACGGAACG, the yeast fitness is reported as no more than 0.5.
Variant GGUCCGUUGGCGUAAUGGUAAGGCGUGUCACGCCUAAGGAGAAGACUGCGGGUUGGAGUCCCGUACGGAACG has a yeast fitness of no more than 0.5.
Variant GGUCCGUUGGGGUAAUGGUUAUGCGUCUCCCUCUUAAGGAGAAGACUGAGGAUUCGAGUCCCGUACGGAACG has a yeast fitness of no more than 0.5.
GGUCAGUUGGCGUAAUGGUAACGCGUCUCCCUCCUAAGGAGAUGACUGCGGGUUCGAGUCCCGUACGGAACG gave a yeast fitness of 0.68.
GGUCCGUUGGCGUAAUGGUAACGUGUCUCCCUCCUAAGGAGAAGCCUACGGGUUCGAGUCCCGUACAGAACG gave a yeast fitness of no more than 0.5.
Work on GGUCCGUUGGCGUAAUGGUAAGGCGUCACCGUCCUAAGGAGAAGACUGCGGGUUAGAGUCCCGUACGCAACG yielded a yeast fitness of no more than 0.5.
Variant GGUCCGUUGGCGUAAUGGUAAUGCGUCUCCCUCCUAAGGAGAAGACUGCGGGUUCGUGUCCCGUACGGAACG has a yeast fitness of no more than 0.5.
In the case of GGUCCGUUGGCGUAAUGGUAACGCGUGUCCCUUCUAAGGAGAAGACUGCGGGUUCAAGUCCCGUACGGAACG, the yeast fitness is reported as no more than 0.5.
Variant GGUUCGUUGGCGAAAUGGUAACGCGUCUCCCUCCUAAGGAAAAGCCUGAGGGUGGGAGUCCCGUACGGAACG has a yeast fitness of no more than 0.5.
With GGUCCGUUGGAGUCAUGGUAACGCGUCUCCCUCAUAAGGAGAAGACUGCGGGUUCGAGUCCCGUACGGAACG the yeast fitness was no more than 0.5.
GGUCGGUUGGGGUAAUGGUAACGCGUCUCCCUCCUAAGGAGAAGACUGCGGGUUCCAGUCGCGUACGGAACG gave a yeast fitness of no more than 0.5.
GGUCCGUUGGCGUAAUGGUAACGCGUGUCCCUUCUAAGGAGAAGACUGUGGGUUCGAGUCCCGUACGGAACG showed a yeast fitness of no more than 0.5.
